Results on 7 molecules are retold here after ChEMBL document CHEMBL1811829, “Discovery of selective indole-based prostaglandin D₂ receptor antagonist” (Bioorg Med Chem, 2011).

One may read the Ki as a dissociation constant, usually derived from enzyme kinetics or from competition with a known ligand. A low value points to tighter binding. By IC50 is commonly meant the concentration that gives 50% inhibition. What is called inhibition in vivo is the relative decrease from the control value, in per cent. The low end stands for a weak effect, the high end for a strong effect.

In assay [1] the target is T1, Prostaglandin E2 receptor EP1 subtype (Mus musculus, UniProt P35375).
T1 sequence (P35375 whole entry): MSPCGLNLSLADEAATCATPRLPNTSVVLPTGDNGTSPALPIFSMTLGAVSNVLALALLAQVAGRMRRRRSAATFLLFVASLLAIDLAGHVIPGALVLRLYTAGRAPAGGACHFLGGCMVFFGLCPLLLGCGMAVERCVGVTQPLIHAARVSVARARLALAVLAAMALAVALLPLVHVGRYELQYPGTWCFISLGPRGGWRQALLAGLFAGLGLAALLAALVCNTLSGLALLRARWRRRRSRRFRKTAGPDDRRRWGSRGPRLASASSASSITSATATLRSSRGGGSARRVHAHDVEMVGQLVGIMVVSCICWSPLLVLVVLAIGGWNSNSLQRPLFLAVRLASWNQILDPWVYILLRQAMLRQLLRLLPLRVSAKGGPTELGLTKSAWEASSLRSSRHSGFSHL
Briefly: Displacement of [3H]-PGE2 from mouse EP1 receptor expressed in CHO cells after 20 mins by liquid scintillation counting. The format is cell-based. The method in brief:
(§1)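 Membranes from CHO cells stably expressing mEP1, mEP2, mEP3a, mEP4 or mFP were used. The radioligand was 2.5 nM [³H]PGE₂ for EP receptors and 2.5 nM [³H]PGF2α for FP. Buffer was 10 mM KH₂PO₄–KOH pH 6.0 with 1 mM EDTA, 10 mM MgCl₂ and 100 mM NaCl. Incubation was at room temperature, 20 min for mEP1 and 60 min for the others. Samples were filtered on GF/B, washed with phosphate/NaCl pH 6.0, dried 60 min at 60 °C and scintillation counted.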
Background: Displacement assays read how much labelled ligand stays bound in the presence of the test substance.

In assay [2] the target is Prostaglandin F2-alpha receptor (Mus musculus, UniProt P43117). Briefly: Displacement of [3H]-PGF2-alpha from mouse FP receptor expressed in CHO cells after 60 mins by liquid scintillation counting. It is filed as cell-based. Summed up:
as §1

Assay [3] concerns the target Prostaglandin E2 receptor EP4 subtype (Mus musculus, UniProt P32240). As to the kind of experiment: Displacement of [3H]-PGE2 from mouse EP4 receptor expressed in CHO cells after 60 mins by liquid scintillation counting. The format is cell-based. The method in brief: as §1
Assay [4] deals with Prostaglandin E2 receptor EP2 subtype (Mus musculus, UniProt Q62053). Briefly: Displacement of [3H]-PGE2 from mouse EP2 receptor expressed in CHO cells after 60 mins by liquid scintillation counting. The format is cell-based. Summed up:
as §1

Assay [5] concerns the target T2, Prostaglandin D2 receptor (Mus musculus, UniProt P70263).
T2 sequence (P70263 whole entry): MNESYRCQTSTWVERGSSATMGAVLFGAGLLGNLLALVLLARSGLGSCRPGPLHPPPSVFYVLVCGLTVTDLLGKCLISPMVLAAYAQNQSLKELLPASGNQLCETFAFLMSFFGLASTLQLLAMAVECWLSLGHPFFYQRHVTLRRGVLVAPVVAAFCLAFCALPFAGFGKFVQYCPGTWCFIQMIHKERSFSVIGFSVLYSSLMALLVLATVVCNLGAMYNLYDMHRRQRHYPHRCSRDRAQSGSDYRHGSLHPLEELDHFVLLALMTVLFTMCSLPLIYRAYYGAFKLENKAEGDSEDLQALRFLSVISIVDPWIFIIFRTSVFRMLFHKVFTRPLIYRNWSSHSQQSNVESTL
As to the kind of experiment: Antagonist activity at mouse DP receptor expressed in CHO cells assessed as inhibition of PGD2-induced cAMP accumulation after 10 mins by enzyme immunoassay in the presence of 0.1% BSA. It is filed as functional, cell-based. The method in brief:
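CHO cells stably expressing mDP were seeded at 1 × 10⁵ cells/well and grown 2 days. They were preincubated about 10 min at 37 °C in MEM with Diclofenac, then given assay medium (MEM, 0.1% BSA, 1 mM IBMX, Diclofenac). Test compound at various concentrations plus 10 nM PGD₂ was added for 10 min at 37 °C. The reaction was stopped with ice-cold 10% TCA and TCA was extracted. cAMP was measured by EIA. IC50 came from cAMP relative to the PGD₂-only maximum.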
Background: Cyclic AMP is a second messenger, typically raised through Gs and lowered through Gi signalling.

The target in assay [6] is T3, Prostaglandin E2 receptor EP3 subtype (Mus musculus, UniProt P30557).
T3 sequence (P30557 whole entry): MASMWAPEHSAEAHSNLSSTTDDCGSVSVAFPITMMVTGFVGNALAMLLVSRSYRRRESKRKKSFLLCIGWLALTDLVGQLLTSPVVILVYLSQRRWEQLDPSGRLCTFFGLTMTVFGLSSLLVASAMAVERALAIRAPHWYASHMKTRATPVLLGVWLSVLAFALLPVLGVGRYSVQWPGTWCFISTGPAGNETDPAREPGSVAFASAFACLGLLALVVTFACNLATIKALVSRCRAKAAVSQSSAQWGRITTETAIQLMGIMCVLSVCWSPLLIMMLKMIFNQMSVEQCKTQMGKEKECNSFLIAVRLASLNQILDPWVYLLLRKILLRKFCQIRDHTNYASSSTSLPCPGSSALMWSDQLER
Briefly: Displacement of [3H]-PGE2 from mouse EP3 receptor expressed in CHO cells after 60 mins by liquid scintillation counting. It is filed as cell-based. Summed up: as §1

For assay [7], the target named is Prostacyclin receptor (Homo sapiens, UniProt P43119). As to the kind of experiment: Displacement of [3H]-Iloprost from human IP receptor expressed in CHO cells after 30 mins by liquid scintillation counting. The format is cell-based. Summed up: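 Membranes from CHO cells expressing hIP were incubated with 5.0 nM [³H]Iloprost and compounds at various concentrations. Buffer was 50 mM Tris–HCl pH 7.5 with 1 mM EDTA and 10 mM MgCl₂, for 30 min at room temperature. Samples were filtered on GF/B, washed with 10 mM Tris–HCl/100 mM NaCl pH 7.5, dried 60 min at 60 °C and scintillation counted.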
Sequence of Prostacyclin receptor (P43119 whole entry): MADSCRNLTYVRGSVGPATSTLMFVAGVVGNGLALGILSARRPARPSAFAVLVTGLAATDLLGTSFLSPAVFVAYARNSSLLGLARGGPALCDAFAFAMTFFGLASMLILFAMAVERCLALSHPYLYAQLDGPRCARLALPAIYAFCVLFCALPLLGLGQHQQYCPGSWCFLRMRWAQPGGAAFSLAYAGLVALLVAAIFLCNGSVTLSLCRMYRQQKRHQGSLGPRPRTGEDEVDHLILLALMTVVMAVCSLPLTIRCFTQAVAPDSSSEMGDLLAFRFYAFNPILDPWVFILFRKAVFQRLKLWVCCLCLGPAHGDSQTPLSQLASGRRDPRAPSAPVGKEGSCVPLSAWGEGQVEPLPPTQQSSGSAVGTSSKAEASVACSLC

The target of assay [8] is T2, Prostaglandin D2 receptor. Briefly: Displacement of [3H]-PGD2 from mouse DP receptor expressed in CHO cells after 20 mins by liquid scintillation counting. It is filed as cell-based. Summed up:
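Membranes from CHO cells stably expressing mDP were incubated with 2.5 nM [³H]PGD₂ and compounds at various concentrations. Buffer was 25 mM HEPES–NaOH pH 7.4 with 1 mM EDTA, 5 mM MgCl₂ and 10 mM MnCl₂, for 20 min at room temperature. Samples were filtered on GF/B and washed with Tris–HCl pH 7.4, NaCl, 0.01% BSA. Filters were dried 60 min at 60 °C and read by scintillation counting. Nonspecific binding was set with excess unlabeled PGD₂.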

Assay [9] deals with T4, Thromboxane A2 receptor (Homo sapiens, UniProt P21731).
T4 sequence (P21731 whole entry): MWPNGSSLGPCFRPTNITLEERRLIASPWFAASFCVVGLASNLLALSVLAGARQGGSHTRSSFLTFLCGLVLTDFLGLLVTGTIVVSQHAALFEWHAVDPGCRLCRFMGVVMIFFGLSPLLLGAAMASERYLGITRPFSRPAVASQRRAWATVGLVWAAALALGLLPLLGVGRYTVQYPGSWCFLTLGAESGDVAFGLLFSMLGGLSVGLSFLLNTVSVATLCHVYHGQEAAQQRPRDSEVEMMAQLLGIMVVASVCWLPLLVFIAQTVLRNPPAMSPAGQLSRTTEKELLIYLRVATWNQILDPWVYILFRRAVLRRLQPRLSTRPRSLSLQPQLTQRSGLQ
As to the kind of experiment: Displacement of [3H]-SQ29548 from human TP receptor expressed in CHO cells after 30 mins by liquid scintillation counting. It is filed as cell-based. The method in brief:
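Membranes from CHO cells expressing hTP were incubated with 5.0 nM [³H]-SQ29548 and compounds at various concentrations. Buffer was 10 mM Tris–HCl pH 7.5 with 100 mM NaCl, for 30 min at room temperature. Samples were filtered on GF/B, washed with the same buffer, dried 60 min at 60 °C and scintillation counted. Nonspecific binding was set with excess unlabeled SQ29548.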

Assay [10] relates to Cavia porcellus. As to the kind of experiment: Inhibition of OVA-induced vascular permeability in guinea pig conjunctiva at 3 mg/kg, po administered 1 hr before antigen challenge measured after 30 mins. It is filed as functional. Summed up:
(§2)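 Male Hartley guinea pigs were sensitized i.p. with OVA (1 mg) plus inactivated Bordetella pertussis. Two weeks later they were challenged with topical OVA (1%, 20 µL/eye), followed at once by Evans blue (20 mg/kg iv). Compound was given orally 1 h before challenge. After 30 min, conjunctiva was removed and extracted in DMF at 37 °C. Dye was read at 620 nm against a standard curve.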

For assay [11], the system named is Cavia porcellus. Briefly: Inhibition of OVA-induced vascular permeability in guinea pig conjunctiva at 1 mg/kg, po administered 1 hr before antigen challenge measured after 30 mins. The format is functional. The method in brief:
as §2

Some results are limits rather than exact numbers.

Sequence of Prostaglandin E2 receptor EP2 subtype (Q62053 whole entry): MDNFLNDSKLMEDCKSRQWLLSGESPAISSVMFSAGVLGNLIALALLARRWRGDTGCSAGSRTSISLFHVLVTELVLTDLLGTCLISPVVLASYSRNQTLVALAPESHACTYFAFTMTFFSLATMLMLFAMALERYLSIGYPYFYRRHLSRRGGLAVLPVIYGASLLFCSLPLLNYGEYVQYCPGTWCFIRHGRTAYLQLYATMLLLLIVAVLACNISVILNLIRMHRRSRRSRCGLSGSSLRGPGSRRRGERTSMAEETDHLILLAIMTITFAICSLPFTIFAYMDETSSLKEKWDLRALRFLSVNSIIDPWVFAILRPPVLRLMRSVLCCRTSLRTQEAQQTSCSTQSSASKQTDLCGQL
Sequence of Prostaglandin E2 receptor EP4 subtype (P32240 whole entry): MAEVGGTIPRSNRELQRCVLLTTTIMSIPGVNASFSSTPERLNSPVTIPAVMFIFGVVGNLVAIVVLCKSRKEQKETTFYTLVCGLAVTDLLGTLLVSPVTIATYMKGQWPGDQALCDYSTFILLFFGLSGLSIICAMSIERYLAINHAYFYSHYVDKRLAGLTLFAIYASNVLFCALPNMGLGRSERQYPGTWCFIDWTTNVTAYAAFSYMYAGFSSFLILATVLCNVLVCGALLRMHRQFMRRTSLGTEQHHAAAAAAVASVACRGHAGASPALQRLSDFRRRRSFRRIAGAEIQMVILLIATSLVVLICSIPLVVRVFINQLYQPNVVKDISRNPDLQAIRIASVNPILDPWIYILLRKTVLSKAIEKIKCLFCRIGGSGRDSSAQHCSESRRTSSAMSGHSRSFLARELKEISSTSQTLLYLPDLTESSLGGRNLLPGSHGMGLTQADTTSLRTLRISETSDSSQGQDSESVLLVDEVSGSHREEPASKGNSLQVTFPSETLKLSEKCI
Sequence of Prostaglandin F2-alpha receptor (P43117 whole entry): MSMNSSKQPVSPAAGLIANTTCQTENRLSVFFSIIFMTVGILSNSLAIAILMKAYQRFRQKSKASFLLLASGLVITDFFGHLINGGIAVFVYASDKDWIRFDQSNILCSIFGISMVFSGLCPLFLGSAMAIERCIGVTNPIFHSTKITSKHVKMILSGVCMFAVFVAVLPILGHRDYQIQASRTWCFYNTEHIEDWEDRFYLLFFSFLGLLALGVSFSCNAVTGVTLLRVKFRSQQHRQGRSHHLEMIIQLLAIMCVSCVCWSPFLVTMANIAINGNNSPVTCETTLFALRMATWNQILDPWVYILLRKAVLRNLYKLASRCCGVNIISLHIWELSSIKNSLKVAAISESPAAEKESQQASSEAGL

`Cc1ccc2c(c1)c(CC(=O)O)c(C)n2C(=O)c1ccc(OC[C@@H]2CN(C)c3ccccc3O2)cc1`: the inhibitory constant (Ki) is 5.2 µM in [1]; 1.7 µM in assay [2]; 3.6 µM in assay [3]; 0.34 µM in assay [4]; 2.8 µM in assay [6]; 1.1 µM in [7]. Besides, the Ki in [8] is 0.028 µM; in assay [9], greater than 10 µM. For the same molecule, the half-maximal inhibitory concentration (IC50) in [5] was 0.0043 µM.

For the molecule `Cc1c(CC(=O)O)c2cc(F)ccc2n1C(=O)c1ccc(OC[C@@H]2CN(C)c3ccccc3O2)cc1`, the Ki in assay [1] was greater than 10 µM; in assay [2] it was 1.7 µM; in assay [3], greater than 10 µM; in [4] it was 0.25 µM; in [6] it was 1.9 µM; in assay [7], 0.32 µM. In addition, the inhibition constant (Ki) is 0.0057 µM in assay [8] and greater than 10 µM in [9]. The concentration for half-maximal inhibition (IC50) in assay [5] turned out to be 0.0018 µM.

Take `Cc1cc(OC[C@@H]2CN(C)c3ccccc3O2)ccc1C(=O)n1c(C)c(CC(=O)O)c2ccccc21`: the Ki in [1] was 2.9 µM; in assay [2], 2.6 µM; in assay [3] it was greater than 10 µM; in assay [4], 0.5 µM; in [6], 3.6 µM; in [7], 0.13 µM. The same molecule displayed an inhibition constant Ki in [8] of 0.0035 µM. In [10], this molecule registered an inhibition in vivo at 3 mg/kg of 29%. In addition, the figures for the IC50 in [5] and in assay [9] were 0.0011 µM and greater than 10 µM, respectively.

Turning to `Cc1c(CC(=O)O)c2ccccc2n1C(=O)c1ccc(OC[C@@H]2CN(C)c3ccccc3O2)cc1Cl`, the Ki in [1] is greater than 10 µM; in [3] it was greater than 10 µM; in [4], 0.6 µM; in assay [6] it was greater than 10 µM; in assay [7] it was 0.092 µM; in [8], 0.0044 µM. Besides, in [10], the inhibition in vivo at 3 mg/kg came out at 48%. Further, in assay [5], the IC50 was 0.0022 µM.

Regarding `Cc1c(CC(=O)O)c2cc(F)ccc2n1C(=O)c1ccc(OC[C@@H]2CN(C)c3ccccc3O2)cc1Cl`, the inhibition constant (Ki) in [1] was greater than 10 µM; in [2] it was 1.2 µM; in [3] it was 4.1 µM; in [4], 0.37 µM; in [6] it was 3.2 µM; in assay [7] it was 0.2 µM. Further, the affinity in assay [8], expressed as Ki, was 0.0052 µM. For the same molecule, the inhibition in vivo at 3 mg/kg in assay [10] is 52%. The IC50 is 0.0016 µM in assay [5] and greater than 10 µM in assay [9].

In [11], `CCN1c2ccccc2C[C@@H]1COc1ccc(C(=O)n2c(C)c(CC(=O)O)c3ccccc32)c(C)c1` returned an inhibition in vivo at 1 mg/kg of 42%. In addition, the Ki in assay [1] was greater than 10 µM; in assay [2], 1.4 µM; in assay [3] it was 1.6 µM; in assay [4], 2.7 µM; in assay [6], 2.8 µM; in [7], 2.2 µM. The affinity in assay [8], expressed as Ki, was 0.0048 µM. For the same molecule, the IC50 in assay [5] amounted to 0.0022 µM; in assay [9], 7.6 µM.

In [11], `Cc1cc2c(CC(=O)O)cccc2n1C(=O)c1ccc(OC[C@@H]2CN(C)c3ccccc3O2)cc1` yielded an inhibition in vivo at 1 mg/kg of 23%. Also, the inhibitory constant (Ki) in [2] was 3.1 µM; in assay [3], greater than 10 µM; in assay [7] it was 0.037 µM; in assay [8], 0.016 µM; in assay [9], 0.26 µM. Also, at 3 mg/kg the inhibition in vivo in assay [10] was 41%. Moreover, the half-maximal inhibitory concentration (IC50) in [5] was found to be 0.0024 µM.
